In ChEMBL document CHEMBL1125754, “Synthesis and antiviral activity of 9-alkoxypurines. 2. 9-(2,3-Dihydroxypropoxy)-, 9-(3,4-dihydroxybutoxy)-, and 9-(1,4-dihydroxybut-2-oxy)purines” (J Med Chem, 1991):

How the values were obtained:
[1] = test system: Human alphaherpesvirus 2; test: Compound was tested for its antiviral activity against HSV-2 (MS) using plaque reduction assay.; type: functional, organism-based
Method in brief: (§1)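 MRC-5 cell monolayers were infected with about 50 PFU of virus. Compounds were present at various concentrations for the whole incubation; stocks were 10 mg/mL in Me2SO, diluted in culture medium. IC50 is the concentration that cut plaque count to 50% of untreated controls.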

[2] = test system: Human alphaherpesvirus 1; test: Compound was tested for its antiviral activity against HSV-1 (SC16) using plaque reduction assay.; type: functional, organism-based; method in brief: as §1
[3] = test system: Human alphaherpesvirus 3; test: Compound was tested for its antiviral activity against VZV (Ellen) using plaque reduction assay.; type: functional, organism-based; method in brief: as §1
[4] = test system: Human alphaherpesvirus 2; test: Compound was tested for its antiviral activity against HSV-2(MS) using plaque reduction assay.; type: functional, organism-based; method in brief: as §1
[5] = test system: Human alphaherpesvirus 3; test: Compound was tested for its antiviral activity against VZV(Ellen) using plaque reduction assay.

SMILES | IC50 [1] | IC50 [2] | IC50 [3] | IC50 [4] | IC50 [5]
Nc1nc(O)c2ncn(OCC(O)CO)c2n1 (centres undefined) | 2.8 µM | 7.9 µM | 154 µM | – | –
Nc1nc(O)c2ncn(OC(CO)CCO)c2n1 (centres undefined) | > 390 µM | 43 µM | 30 µM | – | –
Nc1nc(O)c2ncn(OC[C@H](O)CO)c2n1 | > 415 µM | > 415 µM | > 415 µM | – | –
Nc1nc(O)c2ncn(OCCC(O)CO)c2n1 (centres undefined) | > 390 µM | > 390 µM | > 390 µM | – | –
Nc1nc2c(ncn2COCCO)c(=O)[nH]1 [ACYCLOVIR] | – | 4.8 µM | – | 1.2 µM | 15 µM
Nc1nc(O)c2ncn(O[C@H](CO)CCO)c2n1 | > 390 µM | 36 µM | 8.3 µM | – | –

Continued, in another order:

IC50 [1] | IC50 [2] | IC50 [3] | SMILES | IC50 [4] | IC50 [5]
0.46 µM | 2.7 µM | 62 µM | Nc1nc(O)c2ncn(OC[C@@H](O)CO)c2n1 | – | –
> 390 µM | 390 µM | > 390 µM | Nc1nc(O)c2ncn(O[C@@H](CO)CCO)c2n1 | – | –
